We go through four molecules from ChEMBL document CHEMBL2346554, “Extreme multidrug resistant HIV-1 protease with 20 mutations is resistant to novel protease inhibitors with P1'-pyrrolidinone or P2-tris-tetrahydrofuran” (J Med Chem, 2013).

Calls of active or inactive are those of the source. No cut-off for these calls is given here.

Assay [1] relates to Human immunodeficiency virus type 1 protease (Human immunodeficiency virus 1), Q72874 [Q7K,L10F,I13V,I15V,D30V,V32I,L33F,E35D,M36I,S37N,I47V,I54L,Q58E,I62V,L63P,A71V,I84V,N88D,L89T,L90M]. Kind of assay: Binding affinity to HIV1 protease Q7K, L10F, I13V, I15V, D30V, V32I, L33F, E35D, M36I, S37N, I47V, I54L, Q58E, I62V, L63P, A71V, I84V, N88D, L89T, L90M mutant expressed in Escherichia coli BL21 (DE3) assessed as dissociation constant by isothermal titration calorimetric analysis. A digest of the protocol:
(§1)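 PR20 (1.8−2.15 mg/mL in 12 mM HCl) was folded by adding 5 mM sodium acetate pH 6, then 100 mM sodium acetate pH 5, and centrifuged. It was titrated in the ITC cell with inhibitor at ~10-fold the PR20 concentration, in matching buffer. Inhibitor concentration was estimated from the fitted N at known PR20, assuming 1:1 binding. KL = 1/KA.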

For assay [2] the test system is unchanged. Kind of assay: Binding affinity to HIV1 protease Q7K, L10F, I13V, I15V, D30V, V32I, L33F, E35D, M36I, S37N, I47V, I54L, Q58E, I62V, L63P, A71V, I84V, N88D, L89T, L90M mutant expressed in Escherichia coli BL21 (DE3) assessed as association constant by isothermal titration calorimetric analysis. A digest of the protocol: as §1
For assay [3] the test system is unchanged. The assay can be described thus: Inhibition of transferrin receptor-fused HIV1 protease Q7K, L10F, I13V, I15V, D30V, V32I, L33F, E35D, M36I, S37N, I47V, I54L, Q58E, I62V, L63P, A71V, I84V, N88D, L89T, L90M mutant autoprocessing expressed in Escherichia coli at 100 to 150 uM by SDS-PAGE analysis.
The test system is the same in assay [4]. Kind of assay: Inhibition of transferrin receptor-fused HIV1 protease Q7K, L10F, I13V, I15V, D30V, V32I, L33F, E35D, M36I, S37N, I47V, I54L, Q58E, I62V, L63P, A71V, I84V, N88D, L89T, L90M mutant autoprocessing expressed in Escherichia coli up to 100 uM by SDS-PAGE analysis. A digest of the protocol: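 TFR-fused PR20 precursor was expressed in E. coli cultures grown with increasing inhibitor in the medium, up to 100 μM. The protein was partially purified, and autoprocessing was assessed by SDS-PAGE against wild-type TFR-PR with inhibitor.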

The target in assay [5] is Protease (Human immunodeficiency virus 1) (UniProt Q9YQ12). Particulars: 0.5 to 8 uM.
In assay [6] the test system is Human immunodeficiency virus type 1 protease (Human immunodeficiency virus 1), Q72874 [Q7K,L10F,I13V,I15V,D30V,V32I,L33F,E35D,M36I,S37N,I47V,I54L,Q58E,I62V,L63P,A71V,I84V,N88D,L89T,L90M]. Kind of assay: Ratio of amprenavir dissociation constant K to compound dissociation constant K for HIV1 protease Q7K, L10F, I13V, I15V, D30V, V32I, L33F, E35D, M36I, S37N, I47V, I54L, Q58E, I62V, L63P, A71V, I84V, N88D, L89T, L90M mutant.

The target of assay [7] is Protease (Human immunodeficiency virus 1) (UniProt Q9YQ12). Kind of assay: Inhibition of HIV1 protease dimerization transfected in COS7 cells relative to darunavir. Format: cell-based. The note with it: COS-7.

As to `CC(C)CN(C[C@@H](O)[C@H](Cc1ccccc1)NC(=O)O[C@H]1CCOC1)S(=O)(=O)c1ccc(N)cc1`, the K in assay [1] was 178 nM; in assay [2], 5.61 ×10⁶ /M. For the same molecule, the inhibition result in assay [3] is “inactive”.

Take `COc1ccc(S(=O)(=O)N(C[C@H]2CCC(=O)N2)C[C@@H](O)[C@H](Cc2ccccc2)NC(=O)O[C@@H]2C[C@@H]3CCO[C@@H]3C2)cc1`: the K in assay [1] worked out at 960 nM; in assay [2] it was 1.04 ×10⁶ /M. Besides, the inhibition entry in assay [4] is “inactive”.

As for `CC(C)CN(C[C@@H](O)[C@H](Cc1ccccc1)NC(=O)O[C@H]1CO[C@H]2OCC[C@H]21)S(=O)(=O)c1ccc(N)cc1`, the figures for the K in assay [1] and in assay [2] were 41 nM and 24.5 ×10⁶ /M, respectively. Moreover, the inhibition entry in assay [5] is “Active”. In addition, the inhibition result in assay [3] was “inactive”.

As for `COc1ccc(S(=O)(=O)N(CC(C)C)C[C@@H](O)[C@H](Cc2ccccc2)NC(=O)O[C@H]2CO[C@H]3O[C@@H]4OCC[C@@H]4[C@H]32)cc1`, the Ratio in assay [6] was 4.5. The fold change (FC) in assay [7] is 10. Besides, the figures for the K in assay [1] and in assay [2] were 39.5 nM and 25.3 ×10⁶ /M, respectively. In assay [4], the inhibition result was “inactive”.
